According to ChEMBL document CHEMBL1157729, “Structure-activity relationship and mechanism of action studies of manzamine analogues for the control of neuroinflammation and cerebral infections” (J Med Chem, 2010):
In brackets after ≈: the same amount, converted by molar mass.

Key:
[1] = tested on: Plasmodium berghei; test: Antiplasmodial activity against Plasmodium berghei NK65 infected in Swiss Webster mice (Mus musculus) assessed as survivability at 5 mg/kg, perorally administered 1 day after infection for 3 days measured after 28 days post infection; assay type: functional; settings: route oral
[2] = tested on: Plasmodium berghei; test: Antiplasmodial activity against Plasmodium berghei NK65 infected in Swiss Webster mice (Mus musculus) assessed as survivability at 3.3 mg/kg, perorally administered 1 day after infection for 3 days measured after 28 days post infection; assay type: functional; settings: route oral
Summary of the method: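 Male Swiss Webster mice (18-20 g), at least 5 per group, inoculated i.p. with 2×10^7 P. berghei NK-65-parasitized red cells from a donor mouse. Oral dosing (100 μl, in SSV or 0.01 M HCl dilutions) from day one post-infection on a 3-day schedule (modified Peters test). Giemsa-stained tail-blood smears read from day 5 to day 28. Cure means no parasitemia through day 28.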

[3] = species on record: Mus musculus; test: Toxicity in Plasmodium berghei NK65 infected Swiss Webster mice (Mus musculus) assessed as weight loss after 5 days post infection; assay type: organism-based; settings: in vivo, 120 h
[4] = tested on: HeLa; test: Cell cycle arrest in human HeLa cells assessed as increase in G0/G1 phase accumulation at 10 uM after 24 hrs by FACS analysis; assay type: functional
[5] = tested on: Plasmodium berghei; test: Antiplasmodial activity against Plasmodium berghei NK65 infected in Swiss Webster mice (Mus musculus) assessed as average parasitaemia at 200 mg/kg, perorally administered 1 day after infection measured after 10 days post infection; assay type: functional; settings: Plasmodium berghei, NK65, route oral
Summary of the method: (§1)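 Male Swiss Webster mice (18-20 g, ≥5/group) inoculated i.p. with 2×10^7 P. berghei NK-65 parasitized RBC, given a single oral dose (100 μl, SSV or dilute HCl vehicle); parasitemia by Giemsa-stained tail blood smears days 5–28; activity as % decrease versus untreated controls on day 5.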

[6] = tested on: Plasmodium berghei; test: Antiplasmodial activity against Plasmodium berghei NK65 infected in Swiss Webster mice (Mus musculus) assessed as inhibition of parasitaemia at 10 mg/kg, perorally administered 1 day after infection for 3 days measured after 5 days post infection; assay type: functional; settings: route oral
Summary of the method: (§2)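 Male Swiss Webster mice (18-20 g, ≥5/group) inoculated i.p. with 2×10^7 P. berghei NK-65 parasitized RBC; oral dosing (100 μl, SSV or dilute HCl vehicle) once daily for 3 days from day 1; Giemsa-stained tail blood smears days 5–28; inhibition is % decrease versus untreated controls on day 5.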

[7] = Antineuroinflammatory activity in LPS-stimulated rat neonatal microglia assessed as drug level causing 50% PMA-induced LDH release preincubated 15 mins prior to PMA challenge measured after 70 mins; assay type: functional
Summary of the method: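 Neonatal rat microglia (2 × 10^5/well) primed with E. coli LPS 0.3 ng/mL for 17 h at 35.9 °C, washed with HBSS, given compound (0.01–10 μM) or DMSO 15 min, then PMA 1 μM; LDH read spectrophotometrically after 70 min; LDH50 relative to Triton X-100 (0.1%) release; duplicates.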

[8] = species on record: Mus musculus; test: Toxicity in Plasmodium berghei NK65 infected Swiss Webster mice (Mus musculus) assessed as weight loss until day 5 of post infection; assay type: organism-based; settings: in vivo
[9] = tested on: Plasmodium berghei; test: Antiplasmodial activity against Plasmodium berghei NK65 infected in Swiss Webster mice (Mus musculus) assessed as average parasitaemia at 100 mg/kg, perorally administered 1 day after infection measured after 5 days post infection; assay type: functional; settings: route oral; summary of the method: as §1
[10] = tested on: Plasmodium berghei; test: Antiplasmodial activity against Plasmodium berghei NK65 infected in Swiss Webster mice (Mus musculus) assessed as parasitaemia cure at 200 mg/kg, perorally administered 1 day after infection measured after 28 days post infection; assay type: functional; settings: Plasmodium berghei, NK65, route oral
Summary of the method: (§3)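 Male Swiss Webster mice (18-20 g), at least 5 per group, were inoculated ip with 2×10^7 P. berghei NK-65-parasitized red cells from a donor mouse and given a single oral dose (100 μl). Stock was made in SSV or 0.1 M HCl and diluted in SSV or 0.01 M HCl. Parasitemia was read from Giemsa-stained tail blood smears from day 5 to day 28. Cure meant no parasitemia through day 28.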

[11] = tested on: Plasmodium berghei; test: Antiplasmodial activity against Plasmodium berghei NK65 infected in Swiss Webster mice (Mus musculus) assessed as average parasitaemia at 50 mg/kg, perorally administered as single dose measured after 5 days of inoculation; assay type: functional; settings: NK65, 120 h, route oral; summary of the method: as §1
[12] = tested on: Cryptococcus neoformans; test: Antifungal activity against Cryptococcus neoformans ATCC 90113; assay type: functional, organism-based
Summary of the method: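 Broth microdilution per modified CLSI method; samples serially diluted in 20% DMSO/saline, tested in duplicate; inocula set by OD630 of suspensions in incubation broth; growth read at 630 nm before and after incubation; amphotericin B drug control.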

[13] = tested on: Plasmodium berghei; test: Antiplasmodial activity against Plasmodium berghei NK65 infected in Swiss Webster mice (Mus musculus) assessed as average parasitaemia at 5 mg/kg, perorally administered 1 day after infection for 3 days measured after 21 days post infection; assay type: functional; settings: route oral
[14] = tested on: Plasmodium berghei; test: Antiplasmodial activity against Plasmodium berghei NK65 infected in Swiss Webster mice (Mus musculus) assessed as average parasitaemia at 50 mg/kg, perorally administered 1 day after infection measured after 10 days post infection; assay type: functional; settings: route oral
[15] = tested on: Plasmodium berghei; test: Antiplasmodial activity against Plasmodium berghei NK65 infected in Swiss Webster mice (Mus musculus) assessed as survivability at 10 mg/kg, perorally administered 1 day after infection for 3 days measured after 28 days post infection; assay type: functional; settings: route oral
[16] = tested on: Plasmodium berghei; test: Antiplasmodial activity against Plasmodium berghei NK65 infected in Swiss Webster mice (Mus musculus) assessed as inhibition of parasitaemia at 5 mg/kg, perorally administered 1 day after infection for 3 days measured after 5 days post infection; assay type: functional; settings: route oral
[17] = tested on: Plasmodium berghei; test: Antiplasmodial activity against Plasmodium berghei NK65 infected in Swiss Webster mice (Mus musculus) assessed as average parasitaemia at 100 mg/kg, perorally administered 1 day after infection measured after 14 days post infection; assay type: functional; settings: route oral; summary of the method: as §1
[18] = tested on: Plasmodium berghei; test: Antiplasmodial activity against Plasmodium berghei infected in mice (Mus musculus) at 5 mg/kg, subcutaneously administered 1 day post infection for 3 days; assay type: functional; settings: route subcutaneous
[19] = tested on: Plasmodium berghei; test: Antiplasmodial activity against Plasmodium berghei NK65 infected in Swiss Webster mice (Mus musculus) assessed as average parasitaemia at 50 mg/kg, perorally administered 1 day after infection measured after 14 days post infection; assay type: functional; settings: route oral; summary of the method: as §1
[20] = tested on: Plasmodium berghei; test: Antiplasmodial activity against Plasmodium berghei NK65 infected in Swiss Webster mice (Mus musculus) assessed as average parasitaemia at 200 mg/kg, perorally administered 1 day after infection measured after 5 days post infection; assay type: functional; settings: Plasmodium berghei, NK65, route oral; summary of the method: as §3
[21] = tested on: Mus musculus; test: Toxicity in Plasmodium berghei NK65 infected Swiss Webster mice (Mus musculus) assessed as behavioral change at 100 mg/kg, perorally; assay type: organism-based; parameters: dose 100 mg/kg, route oral; settings: in vivo, po
Summary of the method: (§4)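 P. berghei NK-65 infection in male Swiss Webster mice (18-20 g; 2×10^7 parasitized erythrocytes i.p.; ≥5 per group). A single oral dose of 100 μl, diluted in SSV or 0.01 M HCl, then observation for toxicity signs and body weight. Parasitemia read from Giemsa-stained tail smears from day 5 through day 28. Mice free of parasitemia through day 28 counted as cured.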

[22] = tested on: Plasmodium berghei; test: Antiplasmodial activity against Plasmodium berghei NK65 infected in Swiss Webster mice (Mus musculus) assessed as parasitaemia cure at 50 mg/kg, perorally administered 1 day after infection measured after 28 days post infection; assay type: functional; settings: route oral; summary of the method: as §4
[23] = tested on: Plasmodium berghei; test: Antiplasmodial activity against Plasmodium berghei NK65 infected in Swiss Webster mice (Mus musculus) assessed as average parasitaemia at 3.3 mg/kg, perorally administered 1 day after infection for 3 days measured after 7 days post infection; assay type: functional; settings: route oral; summary of the method: as §2
[24] = tested on: HeLa; test: Cell cycle arrest in human HeLa cells assessed as increase in S phase accumulation at 3 uM after 24 hrs by FACS analysis; assay type: functional

For O[C@]12C=C(c3nccc4c3[nH]c3ccccc34)[C@@H]3CCN(CCCC/C=C\CC1)C[C@@]31C[C@@H]3/C=C\CCCCN3[C@H]12 [MANZAMINE A], the inhibition in vivo at 5 mg/kg [1] was 100%, the inhibition in vivo at 3.3 mg/kg [2] was 100% and the Activity [3] was “Non-toxic”. The Activity [4] was 59.1%, the inhibition in vivo at 200 mg/kg [5] was 0% and the inhibition in vivo at 10 mg/kg [6] was 98%. The Activity [7] was greater than 10 µM, the Activity [8] was “Toxic” and the inhibition in vivo at 100 mg/kg [9] was 0%. For the same compound, the inhibition in vivo at 200 mg/kg [10] was 100%, the inhibition in vivo at 50 mg/kg [11] was 0% and the IC50 [12] was 1 µg/mL (≈ 1.82 µM). For the same compound, the inhibition in vivo at 5 mg/kg [13] was 21.7%, the inhibition in vivo at 50 mg/kg [14] was 0% and the inhibition in vivo at 10 mg/kg [15] was 100%. For the same compound, the inhibition in vivo at 5 mg/kg [16] was 88%, the inhibition in vivo at 100 mg/kg [17] was 0% and the Activity [18] was 19.7 days. The inhibition in vivo at 50 mg/kg [19] was 1%, the inhibition in vivo at 200 mg/kg [20] was 0% and the Activity [21] was “Non-toxic”. The inhibition in vivo at 50 mg/kg [22] was 60%, the inhibition in vivo at 3.3 mg/kg [23] was 2.8% and the Activity [24] was 56.2%.
